Only some compounds are listed: those with a hit (about 3.6% of all), similar ones and a draw of the others.
Wnt bcat act: activators of Wnt/beta-catenin signaling. 300,000 compounds, 1.2% hits. Wnt/beta-catenin reporter cell assay, activator, plate reader. activation, % at 9.35 µM. AID 743398; in the data active = activation above about 30%, passing the limit was not always enough; inconclusive = no clear call, values can overlap the other calls;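 note: 0% = neutral control wells and 100% = positive control wells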
SR-BI HDL uptake: mouse SR-BI HDL lipid transfer inhibition; Q61009; ldlA[mSR-BI] CHO cells, DiI-HDL uptake fluorescence, 3 h; inhibition, % at 12.5 µM; 320,000 compounds, 0.96% hits;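 active = mean replicate inhibition of at least 70% and a set share of replicates each scoring 70 or more; inconclusive = meets just one of the two criteria; inactive = fails both criteria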;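 note: 0% = median of neutral control wells and 100% = median of positive control wells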
Target sequence (Q61009 whole entry, looked up): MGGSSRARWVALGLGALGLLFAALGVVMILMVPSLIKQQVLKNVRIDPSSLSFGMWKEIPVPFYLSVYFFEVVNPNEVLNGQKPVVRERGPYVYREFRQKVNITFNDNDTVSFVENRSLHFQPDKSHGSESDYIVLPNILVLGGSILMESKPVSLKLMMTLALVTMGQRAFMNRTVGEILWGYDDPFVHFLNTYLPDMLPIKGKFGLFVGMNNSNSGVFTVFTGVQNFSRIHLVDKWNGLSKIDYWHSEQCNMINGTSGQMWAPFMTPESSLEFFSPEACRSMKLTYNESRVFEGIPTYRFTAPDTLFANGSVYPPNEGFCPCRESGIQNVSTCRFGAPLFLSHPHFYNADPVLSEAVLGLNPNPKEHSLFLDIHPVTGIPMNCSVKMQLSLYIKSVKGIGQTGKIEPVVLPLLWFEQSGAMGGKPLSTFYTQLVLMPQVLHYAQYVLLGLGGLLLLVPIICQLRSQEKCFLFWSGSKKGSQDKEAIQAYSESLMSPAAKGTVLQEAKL
HSF-1 act: increases HSF-1 driven luciferase reporter signal | AID 504408 | 300,000 compounds, 1.7% hits | NIH3T3-HGL HSF-1 luciferase reporter, MG132, 8 h; 100% = twice DMSO control signal | activation, % at 9 µM;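 active = mean replicate activation of at least 50% with a set share of replicates each reaching 50%; inconclusive = only one of those two conditions met; inactive = mean below 50% and too few replicates reaching it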;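 note: 0% = median of the neutral control wells and 100% = twice that signal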
SR-BI DiI-HDL act: enhances SR-BI lipid uptake from DiI-HDL | activation, % at 12.5 µM | 320,000 compounds, 0.096% hits | CHO ldlA[mSR-BI] cells, DiI-HDL uptake fluorescence, 3 h; 100 = double the neutral-control signal;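 active = mean replicate activation of at least 60% and every replicate at or above 60%; inconclusive = mean or all-replicate condition met, but not both; inactive = mean below 60% and not all replicates reaching 60%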;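 note: 0% = median plate neutral-control signal and 100% = twice that signal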
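material = CHO ldlA[mSR-BI] cells | medium = Ham's F12 with 0.5% BSA, HEPES 25 mM, pH 7.4 | reagent = fluorescent DiI-HDL, 10 µg/mL final | compound dosing = single-point compound dose | incubation = 3 h, 37 °C | measured by = bottom-read fluorescence, 550/595 nm | measure = HDL uptake via cellular fluorescence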
MITF TRPM1 HTS: increases MITF-driven TRPM1 promoter luciferase signal; SK-MEL-5 TRPM1-promoter luciferase, 24 h; % of positive control, neutral wells = 0; activation, % at 12.5 µM; 300,000 compounds, 0.75% hits; AID 588334;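 active = mean activation of at least 80% with every replicate also reaching 80%; inconclusive = mean reaches 80% but some replicate falls short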;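 note: 0% = neutral control wells and 100% = parthenolide positive control wells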
* = called active by the depositor; ? = inconclusive; . = no result given.

SMILES	Wnt bcat act	SR-BI HDL uptake	HSF-1 act	SR-BI DiI-HDL act	MITF TRPM1 HTS
CCCCCn1nnnc1C1(C)CCC(=O)N1Cc1ccco1 (configuration not stated)	-2	.	.	.	.
COc1ccc(NC(=O)C(CC(C)C)NC(=O)C2CCCCC2)c(OC)c1 (configuration not stated)	0	82*	0	-82	12
Cc1ccc(OCC(=O)Nc2sc3c(c2C#N)CCC3)cc1C	1	13	23	-13	.
C/C(=N\NC(N)=S)c1ccc2c(c1)OCCO2	25	76*	-25	-76	1
Cc1cc(C)nc(NC(=O)c2ccc3c(c2)OCO3)c1	.	.	12	.	.
O=[N+]([O-])c1ccc(-c2nc(-c3ccncc3)no2)cc1	1	-14	65*	14	.
CC(C)CN(C(=O)C1=COCCO1)c1c(N)n(Cc2ccccc2)c(=O)[nH]c1=O	0	.	.	.	.
COc1cc(/C=N/Nc2nc3ccccc3[nH]2)ccc1O	-2	25	344*	-25	55
CC(C)CNC(=O)CSc1nc2nn(-c3ccccc3)c(=O)c-2c2n1CCCCC2	40*	-5	8	5	6
COc1ccc(NC(=O)COC(=O)C23CC4CC(CC(O)(C4)C2)C3)cc1Cl	39*	-6	.	6	86*
CCCCCn1c(=O)c(-c2nc3ccccc3[nH]2)c(O)c2ccccc21	9	95*	17	-95	-13
COc1ccccc1/C=N/NC(=O)c1cccc2ccccc12	0	77*	-8	-77	1
CCc1ccc(NC(=O)c2cc(-c3ccc(F)cc3)on2)cc1	7	.	11	.	24
CCOC(=O)N1CCN(C(=O)C[C@@H]2C[C@@]3(C(=O)OCC)CCC=C3N(Cc3ccc4c(c3)OCO4)C2=O)CC1	-1	.	.	.	.
COC(=O)C1=C(C)N(Cc2cccc(C(F)(F)F)c2)C(=NCC2CC2)NC1c1cccc(Cl)c1 (configuration not stated)	-25	.	.	.	.
Cc1ccc(NC(=O)Nc2ccc3c(c2)CCC3)cc1C	5	11	21	-11	9
CC1(C(=O)NC2CCCCC2)CCC(=O)N1C1CCN(Cc2ccccc2)CC1 (configuration not stated)	-1	.	.	.	.
Cc1cc(C)c(C#N)c(SCC2COc3ccccc3O2)n1 (configuration not stated)	-5	29	8	-29	-12
COc1cccc(NC(=S)N2CCCC2)c1	.	-25	57*	25	9
COc1ccc(C(=O)/C=C/Nc2ccc([N+](=O)[O-])cc2C)cc1OC	-4	9	21	-9	39
O=C(Nc1ccccc1N1CCOCC1)C1CCN(S(=O)(=O)c2ccccc2F)CC1	.	-214	12	214*	1
CCc1[nH]nc2c1C1(CCN(C(=O)OCc3ccccc3)CC1)C(C#N)=C(N)O2	0	10	55*	-10	8
COc1ccc(Cc2nc(C(=O)Nc3ccccc3)cs2)cc1	.	7	59*	-7	17
CCOC(=O)C[C@@H](C#N)NC(=O)[C@@H]1CCCN1C(=O)[C@@H](NC(=O)c1ccc(N)c(Cl)c1)C(C)(C)C	-1	.	.	.	.
c1ccc(Cc2cnc(N3CCN(Cc4cccc(-c5ccsc5)n4)CC3)nc2)cc1	-3	.	.	.	.
SMILES	Wnt bcat act	SR-BI HDL uptake	HSF-1 act	SR-BI DiI-HDL act	MITF TRPM1 HTS
CN1CCc2c(sc(/N=C/c3c[nH]c4ccccc34)c2C#N)C1	39*	.	-25	.	.
CCc1nnc(NS(=O)(=O)c2ccc(N3C(=O)c4ccccc4C3=O)cc2)s1	-1	-6	10	6	-7
CC(=O)c1ccc(S(=O)(=O)N2CCC(c3nc4ccccc4[nH]3)CC2)cc1	-2	-6	-18	6	0
Cc1ccc(O)c(NC(=O)Cc2ccc3ccccc3c2)c1	-5	29	161*	-29	.
Nc1[nH]c(=O)ncc1-c1ccc([N+](=O)[O-])cc1	-2	.	.	.	.
OC[C@@H]1CN(Cc2cccnc2)C[C@H](n2cnc3c(NC4CCCC4)ncnc32)O1	-4	.	.	.	.
O=C1CCc2cc(NS(=O)(=O)c3ccc(F)cc3)cc3c2N1CC3	-3	14	20	-14	3
COc1ccc(NC(=O)C2CC(=O)NC(Nc3cccc(C)c3)=N2)cc1 (configuration not stated)	-1	.	87*	.	3
CCc1noc(C)c1C(=O)OC(C)C(=O)c1c(C)[nH]c2ccccc12 (configuration not stated)	47*	15	.	-15	-13
NC(=S)N/N=C/c1ncc(C(F)(F)F)cc1Cl	.	73*	2	-73	.
O=C(CCN1C(=O)/C(=C/c2cccs2)SC1=S)Nc1ccc(O)cc1	-3	34	15	-34	4
CCN(CC)S(=O)(=O)c1ccc(/C=C/C(=O)Nc2cccc(F)c2)cc1	-1	45	67*	-45	6
CCN(CC)S(=O)(=O)c1ccc(O)c(C(=O)OCC(=O)N2CCCc3ccccc32)c1	-1	.	.	.	.
O=[N+]([O-])c1ccccc1C(O)Cc1ccccn1 (configuration not stated)	-1	-16	.	16	1
CC(C)CCN1C(=O)c2ccccc2C1c1nnnn1C(C)C (configuration not stated)	-3	.	.	.	.
O=C(Nc1ccc(S(=O)(=O)N2CCCC2)cc1)c1ccc(Br)o1	-2	0	29	0	0
Cc1cc(Cl)ccc1OCC(=O)OCC(=O)Nc1cccnc1Cl	-1	-8	.	8	2
COCCNC(=O)CSc1c2c(nc3ccc(Cl)cc13)CCCC2	2	25	107*	-25	-8
Cc1ccc(N2C(=O)C3CC(c4ccccc4)=C4C5C=CC(C6C(=O)N(c7ccc(C)cc7C)C(=O)C56)C4C3C2=O)c(C)c1 (configuration not stated)	.	52	88*	-52	.
COc1cc(/C=N/NC(=O)c2ccncc2)cc(OC)c1OC	1	7	3	-7	-9
COc1ccc(N2C(=S)NC3N2C(=S)NC3(C)c2ccccc2)cc1 (configuration not stated)	65*	18	34	-18	34
COc1ccc(C(=O)NCc2ccc(-c3nc4ccccc4s3)cc2)cc1	.	-2	60*	2	74
CC(C)=CCc1c(O)cc2oc3c(CC=C(C)C)c(O)c(O)c(CC=C(C)C)c3c(=O)c2c1O	-3	105*	1	-105	.
COC(=O)C1=CCCCC(O)=C1C(=O)OC	-3	.	.	.	.
Cc1cccc(NC(=S)NCC23C=CC(O2)C2C(=O)N(c4ccc(Cl)cc4)C(=O)C23)c1 (configuration not stated)	-3	55	98*	-55	-1
CCOC(=O)[C@]12CCCC=C1N(Cc1ccccc1)C(=O)[C@H](CC(=O)NCCc1ccccc1OC)C2	-3	.	.	.	.

Screens deposited in PubChem by Broad Institute.
